Laboratory results as given in ChEMBL document CHEMBL1144610, “High-affinity carbamate analogues of morphinan at opioid receptors” (Bioorg Med Chem Lett, 2007).
Active and inactive are the calls of the source. The calls are words filed in the database; no cut-off is given here.

How the values were obtained:
Mu-type opioid receptor [1] = target: T1, Mu-type opioid receptor (Homo sapiens, UniProt P35372); experiment: Agonist activity at human mu opioid receptor expressed in CHO cells assessed as maximal stimulation of [35S]GTP-gamma-S binding; assay type: functional, cell-based
[2] = target: Opioid receptors; mu & kappa (Homo sapiens) (UniProt P41145+P35372); experiment: Selectivity for kappa opioid receptor over mu opioid receptor expressed in CHO cells; assay type: cell-based
[3] = target: Delta-type opioid receptor (Homo sapiens, UniProt P41143); experiment: Displacement of [3H]naltrindole from human delta opioid receptors expressed in CHO cell membrane
[4] = target: T2, Kappa-type opioid receptor (Homo sapiens, UniProt P41145); experiment: Agonist activity at huma kappa opioid receptor expressed in CHO cells assessed as […] of [35S]GTP-gamma-S binding; assay type: functional, cell-based
[5] = target: T2, Kappa-type opioid receptor; experiment: Displacement of [3H]U-69593 from human kappa opioid receptors expressed in CHO cell membrane
Mu-type opioid receptor [6] = target: T1, Mu-type opioid receptor; experiment: Antagonist activity at human mu opioid receptor expressed in CHO cells assessed as DAMGO-stimulated [35S]GTP-gamma-S binding; assay type: functional, cell-based
[7] = target: T2, Kappa-type opioid receptor; experiment: Agonist activity at human opioid kappa receptor expressed in CHO cells assessed as maximal stimulation of [35S]GTP-gamma-S binding relative to control; assay type: functional, cell-based
Method in brief: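 CHO cell membranes stably expressing only the human κ opioid receptor were incubated with varying concentrations of each compound. Stimulation of [35S]GTPγS binding was measured, and maximal stimulation was taken as Emax.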

[8] = target: Opioid receptors; delta & kappa (Homo sapiens) (UniProt P41145+P41143); experiment: Selectivity for kappa opioid receptor over delta opioid receptor; assay type: protein assay
Mu-type opioid receptor [9] = target: T1, Mu-type opioid receptor; experiment: Displacement of [3H]DAMGO from human mu opioid receptors expressed in CHO cell membrane
[10] = Displacement of [3H]naltrindole from human delta opioid receptors expressed in CHO cell membrane

T2 sequence (P41145 whole entry): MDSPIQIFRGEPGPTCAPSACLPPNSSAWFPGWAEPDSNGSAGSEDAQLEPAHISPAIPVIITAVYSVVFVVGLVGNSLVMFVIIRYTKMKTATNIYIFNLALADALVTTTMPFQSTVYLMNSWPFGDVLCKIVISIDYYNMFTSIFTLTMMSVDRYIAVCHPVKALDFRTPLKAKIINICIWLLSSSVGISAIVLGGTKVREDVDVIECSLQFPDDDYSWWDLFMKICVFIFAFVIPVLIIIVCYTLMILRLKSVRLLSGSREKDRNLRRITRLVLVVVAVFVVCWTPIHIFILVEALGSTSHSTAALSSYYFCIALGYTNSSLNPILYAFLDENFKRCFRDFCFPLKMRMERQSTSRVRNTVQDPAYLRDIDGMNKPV
Sequence of Delta-type opioid receptor (P41143 whole entry): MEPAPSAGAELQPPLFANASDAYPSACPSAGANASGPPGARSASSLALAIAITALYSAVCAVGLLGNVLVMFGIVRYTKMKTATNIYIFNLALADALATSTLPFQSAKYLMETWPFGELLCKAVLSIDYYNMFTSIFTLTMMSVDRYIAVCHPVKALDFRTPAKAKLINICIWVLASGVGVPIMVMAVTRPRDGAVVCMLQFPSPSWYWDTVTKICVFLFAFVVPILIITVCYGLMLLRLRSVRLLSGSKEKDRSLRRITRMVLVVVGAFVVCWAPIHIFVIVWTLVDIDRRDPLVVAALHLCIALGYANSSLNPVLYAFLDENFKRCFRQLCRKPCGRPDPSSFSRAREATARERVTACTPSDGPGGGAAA
Sequence of Opioid receptors; delta & kappa (Homo sapiens) (P41143 whole entry, looked up): as the sequence (P41143 whole entry) above
Sequence of Opioid receptors; delta & kappa (Homo sapiens) (P41145 whole entry, looked up): as the sequence (P41145 whole entry) above
T1 sequence (P35372 whole entry): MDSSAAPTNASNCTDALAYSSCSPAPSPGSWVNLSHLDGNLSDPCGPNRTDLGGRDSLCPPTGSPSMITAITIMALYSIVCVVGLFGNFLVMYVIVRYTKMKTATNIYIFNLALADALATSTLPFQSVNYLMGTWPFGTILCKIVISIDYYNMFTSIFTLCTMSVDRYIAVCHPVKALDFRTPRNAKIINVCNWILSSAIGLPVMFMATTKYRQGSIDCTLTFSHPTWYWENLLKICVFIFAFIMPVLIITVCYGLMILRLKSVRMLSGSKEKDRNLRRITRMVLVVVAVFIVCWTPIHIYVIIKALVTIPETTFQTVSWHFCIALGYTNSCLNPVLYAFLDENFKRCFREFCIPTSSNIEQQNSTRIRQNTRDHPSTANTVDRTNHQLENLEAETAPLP
Sequence of Opioid receptors; mu & kappa (Homo sapiens) (P35372 whole entry, looked up): as the sequence (P35372 whole entry) above
Sequence of Opioid receptors; mu & kappa (Homo sapiens) (P41145 whole entry, looked up): as the sequence (P41145 whole entry) above

Row | SMILES | EC50 (Mu-type opioid receptor [1]) [nM] | Emax (Mu-type opioid receptor [1]) [%] | Ratio Ki [2] | Ki [3] [nM] | EC50 [4] [nM] | Ki [5] [nM] | IC50 (Mu-type opioid receptor [6]) [nM] | Imax (Mu-type opioid receptor [6]) [%] | Emax [7] [%] | Ratio Ki [8] | Ki (Mu-type opioid receptor [9]) [nM] | Activity (Mu-type opioid receptor [6]) | Ki [10] [nM]
1 | O=C(Nc1ccccc1)Oc1ccc2c(c1)C13CCCCC1C(C2)N(CC1CC1)CC3 (stereo not given) | 0.44 | 39 | 2.4 | 1.6 | 0.38 | 0.046 | 6.4 | 70 | 120 | 35 | 0.11 |  | 
2 | O=C(NCc1ccccc1)Oc1ccc2c(c1)C13CCCCC1C(C2)N(CC1CCC1)CC3 (single isomer, unassigned; (-)) | 7.1 | 54 | 0.4 | 15 | 4.7 | 0.3 | 260 | 50 | 110 | 50 | 0.7 |  | 
3 | CNC(=O)Oc1ccc2c(c1)C13CCCCC1C(C2)N(C)CC3 (stereo not given) | 50 | 71 | 0.4 | 53 | 29 | 3.3 |  |  | 96 | 16 | 1.4 |  | 
4 | CNC(=O)Oc1ccc2c(c1)C13CCCCC1C(C2)N(CC1CCC1)CC3 (single isomer, unassigned; (-)) | 11 | 60 | 1.5 | 30 | 9.6 | 0.81 |  |  | 88 | 37 | 1.2 |  | 
5 | CCNC(=O)Oc1ccc2c(c1)C13CCCCC1C(C2)N(CC1CC1)CC3 (single isomer, unassigned; (-)) | 2.4 | 40 | 2 | 2.8 | 1.2 | 0.14 | 10 | 68 | 140 | 20 | 0.29 |  | 
6 | O=C(Nc1ccccc1)Oc1ccc2c(c1)C13CCCCC1C(C2)N(CC1CCC1)CC3 (single isomer, unassigned; (-)) | 1.3 | 80 | 2 | 3.9 | 2.2 | 0.051 | 22 | 37 | 74 | 76 | 0.12 |  | 
7 | CCNC(=O)Oc1ccc2c(c1)C13CCCCC1C(C2)N(C)CC3 (stereo not given) |  |  | 0.1 | 78 |  | 36 |  |  |  | 2 | 4.8 |  | 
8 | O=C(NCc1ccccc1)Oc1ccc2c(c1)C13CCCCC1C(C2)N(CC1CC1)CC3 (single isomer, unassigned; (-)) | 2.2 | 39 | 2 | 2.7 | 1.1 | 0.14 | 16 | 71 | 130 | 20 | 0.3 |  | 
9 | CCNC(=O)Oc1ccc2c(c1)C13CCCCC1C(C2)N(CC1CCC1)CC3 (stereo not given) | 39 | 32 | 0.9 | 27 | 23 | 4.3 |  | 33 | 61 | 6 | 3.7 | inactive | 
10 | Oc1ccc2c(c1)[C@@]13CCCC[C@H]1[C@@H](C2)N(CC1CC1)CC3 [CYCLORPHAN] |  |  |  |  |  |  |  |  |  |  |  |  | 1.9
11 | Oc1ccc2c(c1)[C@@]13CCCC[C@H]1[C@@H](C2)N(CC1CCC1)CC3 [BUTORPHAN] |  |  |  |  |  |  |  |  |  |  |  |  | 5.9
12 | CNC(=O)Oc1ccc2c(c1)C13CCCCC1C(C2)N(CC1CC1)CC3 (single isomer, unassigned; (-)) | 14 | 44 | 1.6 | 42 | 16 | 3.4 |  |  | 78 | 12 | 5.3 |  | 
